This is an account of results in ChEMBL document CHEMBL4371095, “Triazole-Based Inhibitors of the Wnt/β-Catenin Signaling Pathway Improve Glucose and Lipid Metabolisms in Diet-Induced Obese Mice” (J Med Chem, 2019).

Active and inactive are the calls of the source. The rule behind the calls is not given here.

A short description of data set [1]: Inhibition of Wnt3a activated Wnt/beta-catenin signaling (unknown origin) expressed in HEK293 cells harboring TCF/LEF-responsive luciferase preincubated with cells followed by Wnt3a addition and measured after 24 hrs by luciferase reporter gene assay. The note with it: Homo sapiens. It is filed as cell-based. A digest of the protocol:
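HEK293 cells stably carrying TOPFlash/GFP were plated at 2000/well in DMEM with 10% FBS and kept overnight at 37 °C. Compound was pin-transferred, then recombinant human Wnt-3a was added (200 ng/mL working stock). After 24 h at 37 °C, ONE-Glo luminescence was read after 30 min. IC50 is mean ± SE from three independent experiments.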
(Reporter assays use an easily measured gene product as a stand-in for the process of interest.)

The subject of data set [2] is HEK293. Description: Growth inhibition of HEK293 cells harboring Wnt after 24 hrs by CellTiter-Fluor assay. Particulars: human, hek293, 24 h. It is filed as cell-based. The gist of the method:
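HEK293 cells stably carrying the TOPFlash reporter were plated at 2000/well in DMEM with 10% FBS and incubated overnight. Compound was added with recombinant human Wnt-3a, then incubated 24 h at 37 °C. CellTiter-Fluor reagent was added and fluorescence read after 30 min at 37 °C.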

The target of the next data set is Axin-1 (Homo sapiens) (UniProt O15169). The data set can be described thus: Stabilization of Axin1 in human HuH7 cells assessed as decrease in lipid accumulation at 5 uM after 36 hrs by nile red staining based fluorescence microscopic method. It is filed as cell-based. The gist of the method: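 Huh7 cells on collagen I-coated coverslips were treated with 5 μM compound for 36 h, then with 200 μM sodium oleate for a further 12–16 h. Cells were stained with 1 μM Nile red in HBSS for 10 min at 37 °C in the dark and imaged by fluorescence microscopy at 552/636 nm.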

The test system of data set [3] is HEK293. The data set can be described thus: Growth inhibition of unstimulated HEK293 cells up to 100 uM after 72 hrs by CellTiter-Fluor assay. It is filed as cell-based. Particulars: human, hek293, 72 h. A digest of the protocol: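 Unstimulated HEK293 cells were plated at 3.5×10^5/well and grown for 24 h, then incubated with compound for 72 h. Viability was read with CellTiter-Fluor.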

In data set [4] the test system is HEK293. The data set can be described thus: Inhibition of LiCl-activated Wnt/beta-catenin/Axin signaling (unknown origin) expressed in HEK293 cells assessed as degradation of beta-catenin by measuring decrease in beta-catenin protein expression after 24 hrs by Western blot method. The note with it: Homo sapiens. The data set is classed as cell-based. The gist of the method:
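HEK293 cells were treated with compound in the presence of lithium chloride for 24 h. Lysis buffer contained 10 mM HEPES, 100 μM EDTA, 10 mM KCl, 0.5% NP40 and inhibitors. Protein was quantified by BCA, resolved on 10% SDS-PAGE, and immunoblotted for β-catenin.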
A general note: A western blot detects proteins with antibodies after separation by electrophoresis.

Data set [5] in a line: Oral bioavailability in mouse. The data set is classed as ADME, organism-based. The note with it: in vivo.

Chain of Axin-1 (Homo sapiens) (O15169 whole entry): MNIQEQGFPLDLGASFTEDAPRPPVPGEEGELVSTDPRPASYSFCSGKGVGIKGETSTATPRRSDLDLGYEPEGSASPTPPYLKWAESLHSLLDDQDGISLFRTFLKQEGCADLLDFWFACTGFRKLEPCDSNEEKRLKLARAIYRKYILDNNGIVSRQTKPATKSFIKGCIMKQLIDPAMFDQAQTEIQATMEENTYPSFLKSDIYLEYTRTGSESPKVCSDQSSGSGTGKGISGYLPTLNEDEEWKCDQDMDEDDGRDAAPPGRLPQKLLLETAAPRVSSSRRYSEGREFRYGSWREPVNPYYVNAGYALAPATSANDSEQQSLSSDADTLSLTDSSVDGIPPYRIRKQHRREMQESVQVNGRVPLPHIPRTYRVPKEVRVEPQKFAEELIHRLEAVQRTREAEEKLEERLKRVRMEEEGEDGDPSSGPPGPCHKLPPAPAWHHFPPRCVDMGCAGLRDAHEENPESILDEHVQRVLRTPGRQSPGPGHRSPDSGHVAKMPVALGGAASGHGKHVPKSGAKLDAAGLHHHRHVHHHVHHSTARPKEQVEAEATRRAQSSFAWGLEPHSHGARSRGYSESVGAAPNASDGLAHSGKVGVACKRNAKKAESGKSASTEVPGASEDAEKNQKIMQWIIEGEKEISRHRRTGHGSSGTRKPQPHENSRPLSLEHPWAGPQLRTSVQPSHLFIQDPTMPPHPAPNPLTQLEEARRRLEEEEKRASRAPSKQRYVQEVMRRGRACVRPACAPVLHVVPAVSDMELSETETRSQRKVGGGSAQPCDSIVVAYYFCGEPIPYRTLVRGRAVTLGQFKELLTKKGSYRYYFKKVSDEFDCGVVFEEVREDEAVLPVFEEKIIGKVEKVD

As to `Cc1c(C(=O)Nc2ccc3ccccc3n2)nnn1-c1ccccc1N1CCOCC1`, the IC50 in data set [1] stood at 1900 nM. Also, the “growth inhibition (GI)” value in the data set on HEK293 [2] is recorded as “Non-Toxic”.

Molecule `Cc1c(C(=O)Nc2ccc3ccccc3n2)nnn1-c1ccccc1Br` came in with an IC50 in data set [1] of 7.6 nM. The “growth inhibition (GI)” value in the data set on HEK293 [2] was “Non-Toxic”.

With `Cc1ccc(-n2nnc(C(=O)Nc3ccc4ccccc4n3)c2C)cc1`, the IC50 in data set [1] was > 10000 nM. Also, in the data set with HEK293 [2], the “growth inhibition (GI)” value is “Non-Toxic”.

Turning to `Cc1ccccc1-n1nnc(C(=O)Nc2ccc3cc(CN4CCOCC4)ccc3n2)c1C`, the IC50 in data set [1] worked out at 1300 nM. Also, the “growth inhibition (GI)” value in the data set on HEK293 [2] is listed as “Non-Toxic”.

Regarding `Oc1nc(-c2ccc(C(F)(F)F)cc2)nc2c1CSCC2`, the outcome at Axin-1 (Homo sapiens) was Active.

With `Cc1cccc(-n2nnc(C(=O)Nc3ccc4ccccc4n3)c2C)c1`, the IC50 in data set [1] is > 10000 nM. Moreover, in the data set with HEK293 [2], the “growth inhibition (GI)” value is on record as “Non-Toxic”.

In data set [1], `Cc1c(C(=O)Nc2ccc3ccccc3n2)nnn1-c1ccccc1F` came in with an IC50 of 1.2 nM. Besides, the “growth inhibition (GI)” value with HEK293 [2] is given as “Non-Toxic”; in the data set with HEK293 [3], “Toxic”.

`Cc1ccccc1-n1nnc(C(=O)Nc2ccc3ccccc3c2)c1C` returned an IC50 in data set [1] of 4900 nM. The “growth inhibition (GI)” value with HEK293 [2] is “Non-Toxic”.

As to `Cc1ccccc1-n1nnc(C(=O)Nc2ccc3cc(CN4CCSCC4)ccc3n2)c1C`, it took 230 nM to reach half-maximal inhibition in data set [1] (IC50). Also, the “growth inhibition (GI)” value in the data set with HEK293 [2] is listed as “Non-Toxic”.

In turn, `Cc1c(C(=O)Nc2ccc3ccccc3n2)nnn1-c1cccc2ccccc12` registered an IC50 in data set [1] of 5500 nM. Further, the “growth inhibition (GI)” value with HEK293 [2] was “Non-Toxic”. Moreover, in the data set with HEK293 [4], the inhibition entry was “inactive”.

`Cc1c(C(=O)Nc2ccc3ccccc3n2)nnn1-c1ccccc1C#N`: the IC50 in data set [1] worked out at 34 nM. In the data set with HEK293 [2], the “growth inhibition (GI)” value is given as “Non-Toxic”.

In the case of `Cc1c(C(=O)Nc2ccc3ccccc3n2)nnn1-c1ccccc1-c1ccccc1`, the IC50 in data set [1] is 390 nM. In addition, the “growth inhibition (GI)” value in the data set on HEK293 [2] is recorded as “Non-Toxic”.

The molecule `Cc1cccc(-n2nnc(C(=O)Nc3ccc4ccccc4n3)c2C)c1C` registered an IC50 in data set [1] of 140 nM. Further, the “growth inhibition (GI)” value in the data set with HEK293 [2] was “Non-Toxic”.

On to `Cc1ccccc1-n1nnc(C(=O)Nc2ccc3cc(CN4CCCCC4)ccc3n2)c1C`, for which, in data set [1], inhibition was half-maximal at 1200 nM (IC50). Further, in the data set on HEK293 [2], the “growth inhibition (GI)” value was “Non-Toxic”.

`CC(=O)c1ccccc1-n1nnc(C(=O)Nc2ccc3ccccc3n2)c1C` returned an IC50 in data set [1] of 8800 nM. In addition, the “growth inhibition (GI)” value in the data set on HEK293 [2] is “Non-Toxic”.

In the case of `Cc1c(C(=O)Nc2ccc3ccccc3n2)nnn1-c1ccccc1C(N)=O`, the IC50 in data set [1] is > 10000 nM. Also, the “growth inhibition (GI)” value in the data set on HEK293 [2] was “Non-Toxic”.

In the case of `Cc1cc(/C=C/c2ccc3cc(N(C)C)ccc3[n+]2C)c(C)n1-c1ccccc1` [PYRVINIUM], half-maximal inhibition in data set [1] (IC50) required 750 nM. Moreover, the bioavailability in data set [5] was < 1%.

In the case of `CC(C)c1c(C(=O)Nc2ccc3ccccc3n2)nnn1-c1ccccc1F`, in data set [1], half-maximal inhibition (IC50) required 25 nM. For the same molecule, the “growth inhibition (GI)” value with HEK293 [2] is “Non-Toxic”.

With `COc1ccccc1-n1nnc(C(=O)Nc2ccc3ccccc3n2)c1C`, half-maximal inhibition in data set [1] (IC50) was put at 18 nM. Besides, the “growth inhibition (GI)” value with HEK293 [2] is recorded as “Non-Toxic”.

`CCc1c(C(=O)Nc2ccc3ccccc3n2)nnn1-c1ccccc1F` returned an IC50 in data set [1] of 4.7 nM. Moreover, the “growth inhibition (GI)” value in the data set with HEK293 [2] is “Non-Toxic”.

The molecule `Cc1ccccc1-n1nnc(C(=O)Nc2ccc3cc(Br)ccc3n2)c1C` came in with an IC50 in data set [1] of 830 nM. The “growth inhibition (GI)” value in the data set with HEK293 [2] is reported as “Non-Toxic”.

In data set [1], `Cc1ccc(-n2nnc(C(=O)Nc3ccc4ccccc4n3)c2C)c(C)c1` had an IC50 of 270 nM. Further, the “growth inhibition (GI)” value with HEK293 [2] is “Non-Toxic”.

As usually defined, the IC50 is the concentration that inhibits the measured activity by half. Lower therefore signals greater potency in that assay. Broadly, the bioavailability is dose-corrected exposure relative to a reference, in per cent. Lower therefore signals little systemic uptake.
